Results: ChEMBL document CHEMBL1629439, “High-throughput identification of antibacterials against methicillin-resistant Staphylococcus aureus (MRSA) and the transglycosylase” (Bioorg Med Chem, 2010)
≈ marks a conversion by molar mass, not a printed value.

What was measured:
Staphylococcus aureus [1] = test: Antimicrobial activity against oxacillin- and methicillin-resistant Staphylococcus aureus isolate Sa-OXA-R2 after 18 to 24 hrs by alamar blue assay; format: functional
How it was run: (§1)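 Broth microdilution per NCCLS standard, Mueller-Hinton broth, 8-point twofold dilutions; exponentially growing cells at 5 10^5 cells/ml with compound, 18–24 h at 37 C; 20% Alamar blue added, fluorescence read; MIC90 taken as lowest concentration preventing at least 90% growth.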

Bacillus subtilis = test: Antimicrobial activity against Bacillus subtilis ATCC 23857 after 18 to 24 hrs by alamar blue assay; format: functional
How it was run: (§2)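 Broth microdilution per NCCLS in Mueller-Hinton broth, 8-point twofold dilutions, 384-well format. Exponential-phase cells at 5 × 10^5 cells/ml incubated with compound 18–24 h at 37 °C, then 20% Alamar blue added and fluorescence read. MIC90 taken as the lowest concentration preventing at least 90% bacterial growth.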

Escherichia coli = test: Antimicrobial activity against Escherichia coli ATCC […] after 18 to 24 hrs by alamar blue assay; format: functional; details: Escherichia coli; read-out: MIC; how it was run: as §2
Pseudomonas aeruginosa = test: Antimicrobial activity against Pseudomonas aeruginosa ATCC 25619 after 18 to 24 hrs by alamar blue assay; format: functional; details: Pseudomonas aeruginosa, ATCC 25619; read-out: MIC; how it was run: as §2
Acinetobacter baumannii = test: Antimicrobial activity against Acinetobacter baumannii ATCC 49139 after 18 to 24 hrs by alamar blue assay; format: functional; details: Acinetobacter baumannii, ATCC 49139; read-out: MIC; how it was run: as §2
[2] = system: Stenotrophomonas maltophilia; test: Antimicrobial activity against Stenotrophomonas maltophilia ATCC 13637 after 18 to 24 hrs by alamar blue assay; format: functional; details: Stenotrophomonas maltophilia, ATCC 13637; read-out: MIC; how it was run: as §2
Serratia marcescens = test: Antimicrobial activity against Serratia marcescens ATCC 14756 after 18 to 24 hrs by alamar blue assay; format: functional; details: Serratia marcescens, ATCC 14756; read-out: MIC; how it was run: as §2
[3] = system: Mycolicibacterium smegmatis; test: Antimicrobial activity against Mycobacterium smegmatis BCRC 11565 after 18 to 24 hrs by alamar blue assay; format: functional; details: Mycolicibacterium smegmatis, BCRC 11565; read-out: MIC; how it was run: as §2
Staphylococcus aureus [4] = test: Antimicrobial activity against methicillin-resistant Staphylococcus aureus isolate NTUH4722 after 18 to 24 hrs by alamar blue assay; format: functional; how it was run: as §1
Staphylococcus aureus [5] = test: Antimicrobial activity against methicillin-resistant Staphylococcus aureus ATCC 33592 after 18 to 24 hrs by alamar blue assay; format: functional; details: Staphylococcus aureus, ATCC 33592; read-out: MIC; how it was run: as §1
Staphylococcus aureus [6] = test: Antimicrobial activity against Staphylococcus aureus ATCC 29213 after 18 to 24 hrs by alamar blue assay

| SMILES | MIC (Staphylococcus aureus [1]) | MIC (Bacillus subtilis) | MIC (Escherichia coli) | MIC (Pseudomonas aeruginosa) | MIC (Acinetobacter baumannii) | MIC [2] | MIC (Serratia marcescens) | MIC [3] | MIC (Staphylococcus aureus [4]) | MIC (Staphylococcus aureus [5]) | MIC (Staphylococcus aureus [6]) |
| --- | --- | --- | --- | --- | --- | --- | --- | --- | --- | --- | --- |
| NC(=O)c1oc2ccccc2c1NC(=O)c1ccc([N+](=O)[O-])o1 | 2 µg/mL (≈ 6.34 µM) | 0.06 µg/mL (≈ 0.19 µM) | 256 µg/mL (≈ 812 µM) | 128 µg/mL (≈ 406 µM) | 12 µg/mL (≈ 38.1 µM) | 32 µg/mL (≈ 102 µM) | 32 µg/mL (≈ 102 µM) | 0.5 µg/mL (≈ 1.59 µM) | 0.5 µg/mL (≈ 1.59 µM) | 0.5 µg/mL (≈ 1.59 µM) | 2 µg/mL (≈ 6.34 µM) |
| Cc1c(CC(=O)O)c(=O)oc2c(C)c3occ(-c4ccc(Br)cc4)c3cc12 | 2 µg/mL (≈ 4.68 µM) | > 64 µg/mL | > 256 µg/mL | > 256 µg/mL | > 256 µg/mL | > 256 µg/mL | > 256 µg/mL | 1 µg/mL (≈ 2.34 µM) | 16 µg/mL (≈ 37.4 µM) | 2 µg/mL (≈ 4.68 µM) | 2 µg/mL (≈ 4.68 µM) |
| COC(=O)c1c(NC(=O)c2ccc([N+](=O)[O-])o2)sc2c1CC(C)(C)NC2(C)C | 2 µg/mL (≈ 4.91 µM) | 0.06 µg/mL (≈ 0.147 µM) | 256 µg/mL (≈ 628 µM) | 128 µg/mL (≈ 314 µM) | 12 µg/mL (≈ 29.5 µM) | 32 µg/mL (≈ 78.5 µM) | 32 µg/mL (≈ 78.5 µM) | 0.5 µg/mL (≈ 1.23 µM) | 4 µg/mL (≈ 9.82 µM) | 2 µg/mL (≈ 4.91 µM) | 2 µg/mL (≈ 4.91 µM) |
| CCC1Sc2ccc(S(=O)(=O)Nc3c(C)cc(C)cc3C)cc2NC1=O (stereo unspecified) | > 64 µg/mL | < 0.03 µg/mL | > 256 µg/mL | > 256 µg/mL | > 256 µg/mL | > 256 µg/mL | > 256 µg/mL | > 64 µg/mL | 32 µg/mL (≈ 81.9 µM) | 64 µg/mL (≈ 164 µM) | 2 µg/mL (≈ 5.12 µM) |
| Cc1c(CC(=O)NCCC(=O)O)c(=O)oc2c(C)c3occ(-c4ccc(Cl)cc4)c3cc12 | 2.5 µg/mL (≈ 5.51 µM) | > 64 µg/mL | > 256 µg/mL | > 256 µg/mL | > 256 µg/mL | > 256 µg/mL | > 256 µg/mL | 1 µg/mL (≈ 2.2 µM) | 2.5 µg/mL (≈ 5.51 µM) | 1.25 µg/mL (≈ 2.75 µM) | 2.5 µg/mL (≈ 5.51 µM) |
| Cc1c(CC(=O)N2CCC(C(=O)O)CC2)c(=O)oc2c(C)c3occ(-c4ccc(Cl)cc4)c3cc12 | 2.5 µg/mL (≈ 5.06 µM) | > 64 µg/mL | > 256 µg/mL | > 256 µg/mL | > 256 µg/mL | > 256 µg/mL | > 256 µg/mL | 1 µg/mL (≈ 2.02 µM) | 2.5 µg/mL (≈ 5.06 µM) | 1.25 µg/mL (≈ 2.53 µM) | 2.5 µg/mL (≈ 5.06 µM) |
| O=C(Nc1nnc(-c2ccc(Br)cc2)o1)c1cccc(F)c1 | 0.5 µg/mL (≈ 1.38 µM) | 0.5 µg/mL (≈ 1.38 µM) | > 256 µg/mL | > 256 µg/mL | > 256 µg/mL | > 256 µg/mL | > 256 µg/mL | 0.5 µg/mL (≈ 1.38 µM) | 0.5 µg/mL (≈ 1.38 µM) | 0.5 µg/mL (≈ 1.38 µM) | 2 µg/mL (≈ 5.52 µM) |
| O=C(Nc1ccc(Cl)cc1)c1cc(Br)ccc1NS(=O)(=O)c1ccc(Cl)cc1 | 0.5 µg/mL (≈ 1 µM) | < 0.03 µg/mL | > 256 µg/mL | > 256 µg/mL | > 256 µg/mL | > 256 µg/mL | > 256 µg/mL | > 64 µg/mL | 0.25 µg/mL (≈ 0.5 µM) | 0.25 µg/mL (≈ 0.5 µM) | 0.25 µg/mL (≈ 0.5 µM) |
| Cc1c(CC(=O)N2CCC[C@H]2C(=O)O)c(=O)oc2c(C)c3occ(-c4ccc(F)cc4)c3cc12 | 0.6 µg/mL (≈ 1.29 µM) | > 64 µg/mL | > 256 µg/mL | > 256 µg/mL | > 256 µg/mL | > 256 µg/mL | > 256 µg/mL | 1 µg/mL (≈ 2.16 µM) | 0.6 µg/mL (≈ 1.29 µM) | 1.25 µg/mL (≈ 2.7 µM) | 0.6 µg/mL (≈ 1.29 µM) |
| CSc1nc2ccc(NC(=O)c3ccc([N+](=O)[O-])o3)cc2s1 | 1 µg/mL (≈ 2.98 µM) | 0.06 µg/mL (≈ 0.179 µM) | 256 µg/mL (≈ 763 µM) | 128 µg/mL (≈ 382 µM) | 12 µg/mL (≈ 35.8 µM) | 32 µg/mL (≈ 95.4 µM) | 32 µg/mL (≈ 95.4 µM) | 0.5 µg/mL (≈ 1.49 µM) | 1 µg/mL (≈ 2.98 µM) | 1 µg/mL (≈ 2.98 µM) | 1 µg/mL (≈ 2.98 µM) |
| CCCc1cc(O)nc(N2NC(C)=CC2NC(=O)c2ccccc2F)n1 (stereo unspecified) | 1 µg/mL (≈ 2.8 µM) | 0.25 µg/mL (≈ 0.7 µM) | > 256 µg/mL | > 256 µg/mL | > 256 µg/mL | > 256 µg/mL | > 256 µg/mL | 0.25 µg/mL (≈ 0.7 µM) | 1 µg/mL (≈ 2.8 µM) | 0.5 µg/mL (≈ 1.4 µM) | 2 µg/mL (≈ 5.6 µM) |
